Assay results from ChEMBL document CHEMBL2177052, “Rapid and efficient synthesis of a novel series of substituted aminobenzosuberone derivatives as potent, selective, non-peptidic neutral aminopeptidase inhibitors” (Bioorg Med Chem, 2012).

Legend:
Cytosol aminopeptidase [1] = molecular target: T1, Cytosol aminopeptidase (Bos taurus, UniProt P00727); experiment: Competitive inhibition of bovine LAPc using L-leucine-p-nitroanilide as substrate by spectrophotometric analysis
T1 sequence (P00727 whole entry): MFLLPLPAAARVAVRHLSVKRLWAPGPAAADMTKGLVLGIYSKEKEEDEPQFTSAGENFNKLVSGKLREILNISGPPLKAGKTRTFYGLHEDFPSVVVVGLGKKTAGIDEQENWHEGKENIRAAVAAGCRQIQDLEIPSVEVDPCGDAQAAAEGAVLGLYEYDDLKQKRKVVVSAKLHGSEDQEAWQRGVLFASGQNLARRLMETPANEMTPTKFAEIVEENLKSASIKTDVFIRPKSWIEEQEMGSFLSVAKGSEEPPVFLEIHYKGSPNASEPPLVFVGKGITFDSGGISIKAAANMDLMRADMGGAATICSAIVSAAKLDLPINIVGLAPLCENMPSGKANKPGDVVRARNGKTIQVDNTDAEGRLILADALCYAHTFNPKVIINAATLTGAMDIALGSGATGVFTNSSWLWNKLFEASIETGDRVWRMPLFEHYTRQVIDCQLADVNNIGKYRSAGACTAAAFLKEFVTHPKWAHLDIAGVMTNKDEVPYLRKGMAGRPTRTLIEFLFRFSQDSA
In short: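 Cytosolic leucine aminopeptidase from bovine kidney, 20 Units per assay, in 0.1 M Tris–HCl pH 8.0 with 0.1 mM ZnCl2, 5 mM MnCl2 and 1 M KCl. Km for L-leucine-p-nitroanilide 2 mM. Reaction started by adding enzyme to 1 ml medium at 30 °C. p-Nitroanilide release followed continuously at 405 nm (ε = 10,800 M-1 cm-1) for initial velocities. Ki taken from Dixon plots.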

Aminopeptidase N [2] = molecular target: T2, Aminopeptidase N (Sus scrofa, UniProt P15145); experiment: Competitive inhibition of pig APN using L-leucine-p-nitroanilide as substrate by Dixon-plot analysis
T2 sequence (P15145 whole entry): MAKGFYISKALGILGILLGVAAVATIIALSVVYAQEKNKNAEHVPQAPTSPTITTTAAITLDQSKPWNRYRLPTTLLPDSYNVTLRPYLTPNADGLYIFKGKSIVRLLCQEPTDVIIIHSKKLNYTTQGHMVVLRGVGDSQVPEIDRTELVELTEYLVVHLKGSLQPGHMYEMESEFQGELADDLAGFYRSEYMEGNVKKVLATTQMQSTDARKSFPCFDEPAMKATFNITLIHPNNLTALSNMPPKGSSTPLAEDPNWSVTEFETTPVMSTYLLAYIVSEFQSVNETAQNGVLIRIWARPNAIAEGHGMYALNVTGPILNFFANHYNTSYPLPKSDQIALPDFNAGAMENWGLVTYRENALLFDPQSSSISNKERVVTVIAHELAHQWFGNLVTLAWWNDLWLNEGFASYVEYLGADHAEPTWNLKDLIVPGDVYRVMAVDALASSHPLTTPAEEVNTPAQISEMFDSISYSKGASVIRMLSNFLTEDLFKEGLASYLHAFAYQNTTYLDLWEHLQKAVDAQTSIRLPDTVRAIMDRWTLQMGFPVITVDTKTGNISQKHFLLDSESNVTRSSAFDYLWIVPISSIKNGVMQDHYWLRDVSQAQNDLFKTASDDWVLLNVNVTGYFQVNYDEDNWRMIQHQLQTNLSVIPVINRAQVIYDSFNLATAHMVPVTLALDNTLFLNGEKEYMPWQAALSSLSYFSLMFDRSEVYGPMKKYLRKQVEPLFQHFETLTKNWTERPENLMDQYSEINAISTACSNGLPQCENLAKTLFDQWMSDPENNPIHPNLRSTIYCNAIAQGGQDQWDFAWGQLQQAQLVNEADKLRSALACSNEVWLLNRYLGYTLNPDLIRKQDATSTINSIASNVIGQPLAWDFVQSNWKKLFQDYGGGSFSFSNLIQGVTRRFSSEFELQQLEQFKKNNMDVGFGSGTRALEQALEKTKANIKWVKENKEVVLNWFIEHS

[3] = molecular target: T3, Leukotriene A-4 hydrolase (Homo sapiens, UniProt P09960); experiment: Competitive inhibition of human recombinant LTA4H using alanine-p-nitroanilide as substrate by Dixon-plot analysis
T3 sequence (P09960 whole entry): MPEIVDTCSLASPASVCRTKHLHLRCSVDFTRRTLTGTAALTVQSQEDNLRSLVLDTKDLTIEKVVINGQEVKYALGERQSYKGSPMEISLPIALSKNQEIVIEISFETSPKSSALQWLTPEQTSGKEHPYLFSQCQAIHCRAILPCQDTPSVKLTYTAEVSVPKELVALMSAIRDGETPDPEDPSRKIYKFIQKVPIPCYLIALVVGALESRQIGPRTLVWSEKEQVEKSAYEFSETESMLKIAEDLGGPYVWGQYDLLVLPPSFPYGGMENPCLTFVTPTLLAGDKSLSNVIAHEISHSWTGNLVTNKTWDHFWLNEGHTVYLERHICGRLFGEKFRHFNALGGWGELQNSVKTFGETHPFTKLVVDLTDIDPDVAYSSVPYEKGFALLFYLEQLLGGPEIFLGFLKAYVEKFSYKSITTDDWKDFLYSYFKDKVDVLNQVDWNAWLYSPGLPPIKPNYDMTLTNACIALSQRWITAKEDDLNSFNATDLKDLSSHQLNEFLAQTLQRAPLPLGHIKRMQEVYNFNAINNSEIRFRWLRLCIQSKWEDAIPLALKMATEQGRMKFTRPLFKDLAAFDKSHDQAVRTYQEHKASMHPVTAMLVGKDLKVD
In short: (§1)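 Human LTA4H, 5 µg per assay, in 10 mM Tris–HCl pH 7.5 with 0.1 mM KCl. Alanine-p-nitroanilide used as substrate (Km 2 mM). Enzyme added last to start the 1 ml reaction at 30 °C. Release of p-nitroanilide followed continuously at 405 nm for initial rates. Ki from Dixon plots assuming rapid-equilibrium kinetics.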

Aminopeptidase N [4] = molecular target: Aminopeptidase N (Homo sapiens, UniProt P15144)
[5] = molecular target: T3, Leukotriene A-4 hydrolase; experiment: Competitive inhibition of human recombinant LTA4H using alanine-p-nitroanilide as substrate by spectrophotometric analysis; in short: as §1
Cytosol aminopeptidase [6] = molecular target: T1, Cytosol aminopeptidase; experiment: Competitive inhibition of bovine LAPc using L-leucine-p-nitroanilide as substrate by Dixon-plot analysis
Aminopeptidase N [7] = molecular target: T2, Aminopeptidase N; experiment: Competitive inhibition of pig APN using L-leucine-p-nitroanilide as substrate by spectrophotometric analysis
In short: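 Porcine kidney aminopeptidase-N, 1 mUnit per assay, in 0.02 M Tris–HCl pH 7.5 at 30 °C. L-Leucine-p-nitroanilide substrate, Km 0.2 mM. Enzyme addition starts the reaction. Continuous 405 nm read of p-nitroanilide release. Ki from Dixon plots for rapid-equilibrium inhibitors. For slow-binding inhibitors, progress curves were run with 3 nM enzyme and substrate at Km, steady state reached after 1.5 h, and Ki taken from Morrison plots.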

Sequence of Aminopeptidase N (Homo sapiens, UniProt P15144) (P15144 whole entry): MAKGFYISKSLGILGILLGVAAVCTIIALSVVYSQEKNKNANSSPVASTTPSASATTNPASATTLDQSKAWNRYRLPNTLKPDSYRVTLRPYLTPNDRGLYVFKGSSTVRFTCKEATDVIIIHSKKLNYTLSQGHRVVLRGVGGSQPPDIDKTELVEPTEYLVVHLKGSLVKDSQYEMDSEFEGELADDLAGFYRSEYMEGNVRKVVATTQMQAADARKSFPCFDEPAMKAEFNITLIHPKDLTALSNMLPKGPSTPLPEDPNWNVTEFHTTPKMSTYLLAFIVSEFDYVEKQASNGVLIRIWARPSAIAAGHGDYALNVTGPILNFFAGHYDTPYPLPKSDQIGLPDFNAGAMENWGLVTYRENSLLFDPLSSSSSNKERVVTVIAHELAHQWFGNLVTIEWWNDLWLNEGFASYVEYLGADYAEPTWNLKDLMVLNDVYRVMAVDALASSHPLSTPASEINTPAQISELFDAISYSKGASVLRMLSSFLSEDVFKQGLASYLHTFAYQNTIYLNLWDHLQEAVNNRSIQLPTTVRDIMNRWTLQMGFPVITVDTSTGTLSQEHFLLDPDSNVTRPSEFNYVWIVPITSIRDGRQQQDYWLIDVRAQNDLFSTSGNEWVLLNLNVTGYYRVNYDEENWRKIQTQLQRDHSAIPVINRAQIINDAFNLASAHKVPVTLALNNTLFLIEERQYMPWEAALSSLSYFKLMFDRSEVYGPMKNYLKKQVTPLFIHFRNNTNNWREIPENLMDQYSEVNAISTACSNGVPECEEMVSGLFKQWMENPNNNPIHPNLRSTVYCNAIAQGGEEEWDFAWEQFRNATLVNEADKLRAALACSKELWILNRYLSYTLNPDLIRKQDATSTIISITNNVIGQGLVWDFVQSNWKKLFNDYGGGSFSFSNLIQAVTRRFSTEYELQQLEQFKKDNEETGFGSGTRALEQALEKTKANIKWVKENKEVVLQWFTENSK

| SMILES | Ki (Cytosol aminopeptidase [1]) [µM] | Ki (Aminopeptidase N [2]) [µM] | Ki [3] [µM] | Ki (Aminopeptidase N [4]) [µM] | Ki [5] [µM] | Ki (Cytosol aminopeptidase [6]) [µM] | Ki (Aminopeptidase N [7]) [µM] |
| --- | --- | --- | --- | --- | --- | --- | --- |
| NC1Cc2ccccc2CC1=O (stereo not given) | > 1000 |  |  |  |  |  |  |
| N[C@H]1CCc2ccccc2/C(=C/c2ccccc2)C1=O |  | 80 | 380 |  |  |  |  |
| N[C@H]1CCc2ccccc2CC1=O | > 1000 | 1 |  | 1 | > 1000 |  |  |
| N[C@H]1CCc2ccccc2[C@@H](Cc2ccccc2)C1=O (racemic) | > 100 | 13 |  |  | > 100 |  |  |
| N[C@H]1CCc2ccccc2[C@@H](CCCc2ccccc2)C1=O (racemic) | > 100 | 12 |  |  | > 100 |  |  |
| N[C@H]1CCc2ccccc2[C@H](F)C1=O (racemic) | > 1000 | 0.3 |  |  | > 1000 |  |  |
| N[C@H]1CCc2ccccc2[C@H](SCc2ccccc2)C1=O (racemic) |  |  |  |  | > 100 | 40 | 0.083 |
| N[C@H]1CCc2ccccc2[C@H](Sc2ccccc2)C1=O (racemic) | > 100 |  |  |  | > 100 |  | 0.06 |
| N[C@H]1CCc2ccccc2[C@@H](Sc2ccccc2)C1=O (racemic) | > 100 |  |  |  | > 100 |  | 0.06 |
| N[C@H]1CCc2ccccc2[C@H](CCc2ccccc2)C1=O (racemic) |  | 88 | 470 |  |  |  |  |
| N[C@H]1CCc2ccccc2[C@@H](CCc2ccccc2)C1=O (racemic) | > 100 | 22 |  |  | > 100 |  |  |
